Compounds with a hit are over-represented: about 3.3% of the library has one in this group of screens.
TCR CD3 inh – inhibitors of human TCR-CD3 interaction; inhibition, % at 9.4 µM; actives 0.37% (n = 360,000); TAMRA-labeled TCR probe fluorescence, biochemical; in the data active = inhibition above about 19%;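 note: recombinant mutant TCR 2C K166C tagged with TAMRA read by polarization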
mABHD4 FP – inhibitors of mouse ABHD4. actives 0.54% (n = 370,000). inhibition, % at 8.92 µM. purified mABHD4, FP-Rh probe fluorescence polarization. Q8VD66;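 active = inhibition exceeding the mean over every tested compound plus 3 SD, cut at about 30% in these data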
Target sequence (Q8VD66 whole entry, looked up): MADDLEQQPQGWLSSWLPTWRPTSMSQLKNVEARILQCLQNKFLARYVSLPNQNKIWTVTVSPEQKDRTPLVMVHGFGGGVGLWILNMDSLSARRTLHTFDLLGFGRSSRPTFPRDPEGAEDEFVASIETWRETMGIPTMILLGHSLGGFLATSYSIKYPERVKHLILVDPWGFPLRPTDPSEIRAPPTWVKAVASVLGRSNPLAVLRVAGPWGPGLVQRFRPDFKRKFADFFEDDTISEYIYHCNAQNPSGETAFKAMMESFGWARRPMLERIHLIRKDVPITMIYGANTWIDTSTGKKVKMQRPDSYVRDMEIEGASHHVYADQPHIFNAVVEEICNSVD
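Test system: mABHD4 protein; Read-out basis: % inhibition; Incubation: 45 min + 60 min at 25 °C; Repeats: single replicate; Technique: fluorescence polarization with parallel and perpendicular emission, 525/598 nm; Compound: 8.92 µM, single dose; Benchmarks: full inhibition S159A mutant plus DMSO, zero as sample-well median.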
SIAE inh – human SIAE inhibition, primary screen; SIAE FP-Rh probe binding, fluorescence polarization; Q9HAT2; inhibition, % at 9.66 µM; actives 0.69% (n = 370,000); AID 1053197;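 active = inhibition above a cutoff: mean of compounds within the control limits plus 3 SD of those, cut at about 17% in these data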
rCAG RNA binder – r(CAG) repeat RNA binding; TO-PRO-1 dye displacement fluorescence; inhibition, % at 3 µM; actives 1.3% (n = 370,000); AID 651821;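 active = inhibition above the plate cutoff, the mean of all test compounds on that plate plus 3 SD, cut at about 35% in these data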;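 note: higher means more dye released from RNA so lower well fluorescence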
PRMT1 inh – PRMT1 (human) inhibition, primary screen; actives 1.3% (n = 370,000); recombinant PRMT1, activity-based probe fluorescence polarization; inhibition, % at 2.79 µM; AID 652257;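 active = inhibition above about 21% made by adding two undisclosed values, limit read from the data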
Target sequence (Q99873 whole entry, looked up): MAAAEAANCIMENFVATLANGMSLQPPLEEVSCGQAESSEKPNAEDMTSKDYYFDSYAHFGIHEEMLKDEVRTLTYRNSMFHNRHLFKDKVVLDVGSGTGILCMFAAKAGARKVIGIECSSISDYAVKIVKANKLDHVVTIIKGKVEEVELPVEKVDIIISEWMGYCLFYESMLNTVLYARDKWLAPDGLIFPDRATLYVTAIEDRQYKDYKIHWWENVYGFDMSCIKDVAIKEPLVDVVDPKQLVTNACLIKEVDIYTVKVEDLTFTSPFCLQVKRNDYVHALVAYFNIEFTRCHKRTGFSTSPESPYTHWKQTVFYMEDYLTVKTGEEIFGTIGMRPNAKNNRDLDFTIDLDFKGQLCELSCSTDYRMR
PRMT1 inh conf – PRMT1 (human) inhibition, FP confirmation; recombinant His-PRMT1, activity-based probe fluorescence polarization; inhibition, % at 2.79 µM; shares compounds with PRMT1 inh; AID 687036; actives 42% (n = 3,300);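 active = mean inhibition across replicates above the hit cutoff derived for the earlier primary screen, cut at about 22% in these data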
Of the large screens only hits and unclear results are named; the others gave an inactive call (follow-up assays come after a bar, where shown).

COc1ccc(N2C(=O)CC(Sc3nc4ccccc4s3)C2=O)cc1OC (stereo unspecified)	PRMT1 inh 26.2 | PRMT1 inh conf 22.9
Cc1cccc(C)c1NC(=O)COC(=O)CCc1c[nH]c2ccccc12	PRMT1 inh 30 | PRMT1 inh conf inactive
OC(c1cccc(Cl)c1)c1nc(-c2cccc3cccnc23)cs1 (stereo unspecified)	none
O=C(CC(Nc1cccc(Cl)c1Cl)C(=O)OCC(=O)c1cccs1)c1ccccc1 (stereo unspecified)	none
CC(=O)Nc1ccc(-c2csc(Nc3ccccn3)n2)cc1	none
CC(C)(C)OC(=O)[C@H](Cc1ccccc1)NC(=O)c1nc[nH]c1C(=O)N1CCNCC1	none
O=C(CC(Nc1ccccc1Cl)C(=O)O)c1ccccc1 (stereo unspecified)	PRMT1 inh 31 | PRMT1 inh conf inactive
COc1ccc(CSc2nnc(SCc3ccccc3)s2)cc1	none (no result: TCR CD3 inh)
CCC(C(=O)NC1C(=O)N2C(C(=O)O)=C(CSc3nnc(C)s3)CSC12)c1ccccc1 (stereo unspecified)	PRMT1 inh 28.4 | PRMT1 inh conf inactive
Cc1ccc(CN2CCCCC(NC(=O)c3ccc4ccccc4c3)C2=O)cc1 (stereo unspecified)	none (no result: TCR CD3 inh)
Cc1cc(C)cc(C(=O)OCCN2CCN(C3CN(Cc4cn(Cc5ccccc5F)nn4)S(=O)(=O)C3)CC2)c1 (stereo unspecified)	none (no result: TCR CD3 inh)
O=[N+]([O-])c1cc(S(=O)(=O)N2CCCC2)ccc1NN=C1CCCCC1	none
O=C1C=CC(=O)N1c1cccc(-c2ccccc2)c1	PRMT1 inh 91 | PRMT1 inh conf 94
COc1ccc(Cn2cc(CN3CC=CS3(=O)=O)nn2)cc1	none (no result: TCR CD3 inh)
CC(=O)Nc1ccc(NC(=O)C(C)OC(=O)/C(C#N)=C/c2ccc(N(C)C)cc2)cc1 (stereo unspecified)	PRMT1 inh 30 | PRMT1 inh conf 39
CC(C)N1CCCCC(NC(=O)c2ccc(F)c(F)c2)C1=O (stereo unspecified)	none (no result: TCR CD3 inh)
O=S1(=O)c2ccc(Br)cc2OC[C@@H](c2ccccc2)N1Cc1cn(Cc2ccccc2)nn1	none (no result: TCR CD3 inh)
NCCc1nnc(SCC(=O)Nc2cccc(Cl)c2)o1	PRMT1 inh 25 | PRMT1 inh conf inactive
Cc1cc(C)c2c(=O)n(CC(=O)Nc3cccc(F)c3)sc2n1	PRMT1 inh 90.1 | PRMT1 inh conf 83.8
CC(C)(CO)Nc1nc(Cl)nc(NC2CCCCC2)n1	none
O=C(CSc1nc2nc(-c3cccs3)cc(C(F)(F)F)c2c(=O)[nH]1)C(F)(F)F	PRMT1 inh 58 | PRMT1 inh conf 84
O=C(CCNc1ccccc1)c1cccc([N+](=O)[O-])c1	PRMT1 inh 36.5 | PRMT1 inh conf 30.4
CCOC(=O)c1ccc(N2C(=O)CC(Sc3nnc(C)s3)C2=O)cc1 (stereo unspecified)	PRMT1 inh 71.7 | PRMT1 inh conf 75.9
COc1ccc(NC(=S)N(CCc2c(C)[nH]c3ccc(C)cc23)Cc2cccs2)cc1	none
COc1ccc(C(C(=O)Nc2ccc3c(c2)OCCO3)n2c(=O)c(-c3ccco3)nc3ccccc32)cc1 (stereo unspecified)	none
COc1ccc(C(CC(=O)O)NC(=O)COc2ccccc2OC)cc1OC (stereo unspecified)	none
CC(C(=O)OCC(=O)c1ccc([N+](=O)[O-])cc1)N1C(=O)C2C3C=CC(C3)C2C1=O (stereo unspecified)	PRMT1 inh 27.7 | PRMT1 inh conf inactive
Cn1cnc([N+](=O)[O-])c1S(=O)(=O)Oc1ccc(Cl)cc1	PRMT1 inh 30.5 | PRMT1 inh conf 23.0
Cc1ccc(N=C(NO)c2nonc2N)c(C)c1	none
COC(=O)C1CN(Cc2ccc(OC)cc2)CCS(=O)(=O)N1Cc1ccc(C)cc1 (stereo unspecified)	none (no result: TCR CD3 inh)
Oc1ccc2[nH]cc(-c3cccs3)c2c1-c1ccccc1	none (no result: TCR CD3 inh)
CC(=O)Nc1ccc2sc(C)nc2c1	none
O=C1NC(c2ccccc2)=N/C1=C/c1ccco1	PRMT1 inh 33.9 | PRMT1 inh conf inactive
N#Cc1c(N)[nH]c(=S)c(C#N)c1-c1ccccc1	PRMT1 inh 38 | PRMT1 inh conf inactive
O=c1oc2c(-c3cccc(F)c3)cc(O)cc2s1	PRMT1 inh 36 | PRMT1 inh conf inactive
CCn1c(=O)c(C(=O)Nc2ncccc2C)c(O)c2ccccc21	none
CC(=O)Nc1ccc(S(=O)(=O)NNc2ccc([N+](=O)[O-])cc2)cc1	PRMT1 inh 31.9 | PRMT1 inh conf inactive
O=C(CN1C(=O)C2C3C=CC(C3)C2C1=O)OCC(=O)c1ccc([N+](=O)[O-])cc1 (stereo unspecified)	PRMT1 inh 50.0 | PRMT1 inh conf 42.3
CC(=O)c1cccc(OCc2cc(C(=O)N(C)Cc3ccc(C)o3)no2)c1	PRMT1 inh 32 | PRMT1 inh conf 47
COCCn1c2nc(=O)n(-c3ccccc3)c(=O)c-2nc2ccccc21	PRMT1 inh 115 | PRMT1 inh conf 113
O=C(Nc1cccc(C(=O)O)c1)/C(=C/c1ccccc1)NC(=O)c1cccc(Br)c1	none
CCCC1CCC2(CC1)CCC2OC(=S)Nc1ccccc1Br (stereo unspecified)	none (no result: TCR CD3 inh, rCAG RNA binder)
CCC[C@@H](CNC)NC[C@H](Cc1ccccc1)NCCCCc1ccccc1	none
COC(=O)CC1C(=O)NCCN1C(=O)CSc1nc2ccccc2s1 (stereo unspecified)	PRMT1 inh 36 | PRMT1 inh conf 37
CCC(CC)NC(=O)O[C@H]1CC[C@@]23CCCN2C(=O)CCC[C@H]3[C@H]1C	none (no result: TCR CD3 inh, rCAG RNA binder)
CCOC(=O)c1c(-c2ccco2)csc1NC(=O)COC(=O)c1cnc(C)cn1	PRMT1 inh 36 | PRMT1 inh conf inactive
O=C1NC(=S)N(C(=O)c2ccc(F)cc2)/C1=C/c1cccnc1	none
N=C(N)c1ccc(N)cc1	none
CCCn1c(SCC(=O)N2CC(=O)Nc3ccccc32)nc2ccccc21	PRMT1 inh 37 | PRMT1 inh conf 24
CCc1ccc(NC(=O)COC(=O)/C=C/c2ccco2)cc1	PRMT1 inh 28 | PRMT1 inh conf inactive
O=C(Nc1ccc(F)cc1)OCCN1C(=O)CCC12CCC(c1ccc(Cl)cc1)CC2 (stereo unspecified)	none (no result: TCR CD3 inh)
O=C(O)C1Nc2c(C(F)(F)F)ccc(Cl)c2C2C=CCC12 (stereo unspecified)	mABHD4 FP 35.9, PRMT1 inh 33.5 | PRMT1 inh conf 28.3
Cc1cc(C)c2c(=O)n(CC(=O)Nc3ccc(Cl)cc3)sc2n1	PRMT1 inh 91.5 | PRMT1 inh conf 83.6
O=C(O)c1cc(-c2ccco2)nc2cc3ccccc3cc12	PRMT1 inh 26.1 | PRMT1 inh conf 22.4
Oc1c(CN2CCOCC2)cc(CN2CCOCC2)c(O)c1O	PRMT1 inh 35 | PRMT1 inh conf 83
C#CCNC(=O)C[C@H]1C[C@@]2(C(=O)OC)C(=C[C@H](COCc3ccccc3)O[C@@H]2C)N(Cc2cccc3ccccc23)C1=O	none (no result: TCR CD3 inh)
O=C(CSCc1ccco1)Nc1cc(C(F)(F)F)ccc1N1CCOCC1	PRMT1 inh 66.3 | PRMT1 inh conf 40.2
COc1ccc(CCNC(=O)c2cnn(-c3ccccc3)c2N)cc1OC	none (no result: TCR CD3 inh)
CC1(C(=O)CSc2nc3ccccc3s2)CCC(=O)O1 (stereo unspecified)	PRMT1 inh 28.9 | PRMT1 inh conf 22.1
C=C(C)/C=C1/C(Cc2ccccc2)N(CC2CC2)C(=N)N1C(=O)OCc1ccccc1 (stereo unspecified)	none (no result: TCR CD3 inh)
O=C(C1=NN[C@@H]2C(=O)N(c3cccc(F)c3)C(=O)[C@H]12)c1cnccn1	PRMT1 inh 36 | PRMT1 inh conf inactive
